Reference: ChEMBL document CHEMBL5331128, “Alicyclic Ring Size Variation of 4-Phenyl-2-naphthoic Acid Derivatives as P2Y14 Receptor Antagonists” (J Med Chem, 2023)
pIC50, pKi: −log10 of the molar value. The source made the active and inactive calls.

Experiments:
[1] = Half life in Wistar rat at 0.5 mg/kg, iv and measured upto 24 hrs; assay type: ADME, organism-based; details: in vivo
[2] = biological target: Cytochrome P450 2C9 (Homo sapiens, UniProt P11712); assay: Inhibition of CYP2C9 (unknown origin); assay type: ADME
Sequence of Cytochrome P450 2C9 (P11712 whole entry): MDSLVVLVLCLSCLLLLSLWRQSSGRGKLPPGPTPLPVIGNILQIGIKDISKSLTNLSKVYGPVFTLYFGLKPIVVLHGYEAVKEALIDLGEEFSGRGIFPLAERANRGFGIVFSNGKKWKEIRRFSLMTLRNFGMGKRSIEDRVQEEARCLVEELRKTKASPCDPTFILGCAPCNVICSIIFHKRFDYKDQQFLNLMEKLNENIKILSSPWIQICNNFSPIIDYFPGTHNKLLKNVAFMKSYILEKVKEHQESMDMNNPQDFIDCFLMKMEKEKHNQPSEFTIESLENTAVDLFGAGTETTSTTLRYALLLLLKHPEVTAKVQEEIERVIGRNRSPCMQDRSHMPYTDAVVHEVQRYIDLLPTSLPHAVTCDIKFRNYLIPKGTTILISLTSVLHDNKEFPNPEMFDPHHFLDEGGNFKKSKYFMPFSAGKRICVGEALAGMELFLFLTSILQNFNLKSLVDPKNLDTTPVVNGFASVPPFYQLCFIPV

[3] = Stability in simulated intestinal fluid assessed as parent compound remaining after 120 mins; assay type: ADME; details: simulated gi fluid, 2 h
In short: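 Incubation in simulated gastric or intestinal fluid; percent parent remaining read at 120 min.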

[4] = system: Mus musculus; assay: Antiallodynic activity in CCI surgery neuropathic pain Hsd:ICR mouse model assessed as reversal of mechano-allodynia by measuring paw withdrawal threshold at 10 micromol/kg,po and measured upto 6 hrs by von frey test; assay type: functional, organism-based; details: dose 10.0 µmol/kg
In short: (§1)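 CCI neuropathic pain in adult male CD-1 mice. Single oral gavage dose of 10 μmol/kg on day 7 post-surgery. Vehicle 5% DMSO + 10% (Kolliphor HS 15:DMSO 5:95) in 0.5% methylcellulose, 0.2 mL. Von Frey paw withdrawal threshold on both hindpaws. Mean ± SD; two-way ANOVA with Dunnett's test.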

[5] = Cmax in Wistar rat plasma at 3 mg/kg, ip and measured upto 24 hrs; assay type: ADME, organism-based; set-up: dose 3 mg/kg, time < 24 hrs, route ip
[6] = Microsomal stability in rat liver microsomes assessed as half life; assay type: ADME, Microsome
[7] = Half life in Wistar rat at 10 mg/kg, ip and measured upto 24 hrs; assay type: ADME, organism-based; details: in vivo
[8] = system: Mus musculus; assay: Antiallodynic activity in CCI surgery neuropathic pain Hsd:ICR mouse model assessed as reversal of mechano-allodynia by measuring paw withdrawal threshold at 10 micromol/kg,po and measured at 1 hrs by von frey test; assay type: functional, organism-based; details: dose 10.0 µmol/kg; in short: as §1
[9] = biological target: T1, P2Y purinoceptor 14 (Homo sapiens, UniProt Q15391); assay: Displacement of fluorescent tracer 4-(4-(1-(4-(1-(6-(3-carboxylato-4-(3-iminio-3H-xanthen-9-yl)benzamido)hexyl)-4,5-dihydro-1H-pyrrol-3-yl)butyl)piperidin-1-ium-4-yl)phenyl)-7-(4-(trifluoromethyl)phenyl)-2-naphthoate from human P2Y14R stably expressed in CHO cells assessed as inhibition constant by flow cytometry; assay type: cell-based
T1 sequence (Q15391 whole entry): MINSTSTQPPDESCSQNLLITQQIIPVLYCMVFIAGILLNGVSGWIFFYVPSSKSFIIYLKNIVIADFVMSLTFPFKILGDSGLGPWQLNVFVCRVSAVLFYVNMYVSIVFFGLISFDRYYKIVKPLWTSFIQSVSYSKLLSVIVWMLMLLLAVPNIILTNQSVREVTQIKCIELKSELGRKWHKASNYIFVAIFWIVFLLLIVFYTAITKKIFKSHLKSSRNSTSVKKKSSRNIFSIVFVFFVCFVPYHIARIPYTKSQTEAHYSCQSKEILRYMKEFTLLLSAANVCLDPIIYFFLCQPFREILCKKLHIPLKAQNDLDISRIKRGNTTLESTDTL
In short: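 Whole-cell competitive binding: CHO cells expressing hP2Y14R (or HEK-293 cells expressing mP2Y14R) incubated with AlexaFluor488-labelled antagonist tracer at 20 nM.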

[10] = system: Mus musculus; assay: Protection against cardiac ischemia/reperfusion induced C57BL/6J mouse injury model assessed as reduction in infarct area by measuring AAR/TTA ratio at 2 mg/kg, sc prior to 0.5 hrs of myocardial ischemia and 48 h of reperfusion (Rvb= […]); assay type: functional; set-up: scale not given: the % may be the effect or the level left; details: time 48.5 hrs
[11] = Half life in Wistar rat at 1 mg/kg, ip and measured upto 24 hrs; assay type: ADME, organism-based; details: in vivo
[12] = system: Mus musculus; assay: Antiallodynic activity in CCI surgery neuropathic pain Hsd:ICR mouse model assessed as reversal of mechano-allodynia by measuring paw withdrawal threshold at 10 micromol/kg,ip and measured at 0.5 hrs by von frey test; assay type: functional, organism-based; details: dose 10.0 µmol/kg
In short: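 CCI neuropathic pain in adult male Hsd:ICR (CD-1) mice (20–30 g). Single i.p. injection on day 7 after sciatic nerve constriction, at peak pain. Vehicle 10% (Kolliphor HS 15:DMSO 5:95) in saline, 0.2 mL. Paw withdrawal threshold by von Frey filaments on ipsilateral and contralateral hindpaws. Mean ± SD; two-way ANOVA with Dunnett's test versus day 0 and day 7.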

[13] = system: Mus musculus; assay: Anti-asthmatic activity against OVA/Aspergillus-sensitized protease-mediated C57BL/6J mouse model allergic asthma assessed as reduction in lymphocytes in BAL fluid at 10 mg/kg,ip followed by 0.5 hrs OVA challenge and measured after 48 hrs; assay type: functional, organism-based; details: time 48.5 hrs
[14] = biological target: T2, Cytochrome P450 1A2 (Homo sapiens, UniProt P05177); assay: Inhibition of CYP1A2 (unknown origin); assay type: ADME
T2 sequence (P05177 whole entry): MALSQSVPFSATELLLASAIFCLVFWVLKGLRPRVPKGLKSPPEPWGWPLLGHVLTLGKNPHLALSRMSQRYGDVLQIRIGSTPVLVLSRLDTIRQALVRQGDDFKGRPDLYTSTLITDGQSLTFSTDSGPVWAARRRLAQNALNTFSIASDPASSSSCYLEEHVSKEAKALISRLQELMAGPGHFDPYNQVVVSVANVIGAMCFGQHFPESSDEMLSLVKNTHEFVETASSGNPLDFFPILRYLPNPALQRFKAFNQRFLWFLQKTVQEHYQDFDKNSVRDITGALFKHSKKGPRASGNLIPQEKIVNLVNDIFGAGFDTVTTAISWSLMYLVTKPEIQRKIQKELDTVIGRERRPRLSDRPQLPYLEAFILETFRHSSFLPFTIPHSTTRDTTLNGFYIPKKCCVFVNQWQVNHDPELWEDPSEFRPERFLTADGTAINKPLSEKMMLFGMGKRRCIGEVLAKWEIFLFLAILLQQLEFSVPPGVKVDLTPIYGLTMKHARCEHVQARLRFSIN

[15] = Protein binding in human plasma assessed as bound fraction; assay type: ADME, cell-free
[16] = biological target: Cytochrome P450 2D6 (Homo sapiens, UniProt P10635); assay: Inhibition of CYP2D6 (unknown origin); assay type: ADME
Sequence of Cytochrome P450 2D6 (P10635 whole entry): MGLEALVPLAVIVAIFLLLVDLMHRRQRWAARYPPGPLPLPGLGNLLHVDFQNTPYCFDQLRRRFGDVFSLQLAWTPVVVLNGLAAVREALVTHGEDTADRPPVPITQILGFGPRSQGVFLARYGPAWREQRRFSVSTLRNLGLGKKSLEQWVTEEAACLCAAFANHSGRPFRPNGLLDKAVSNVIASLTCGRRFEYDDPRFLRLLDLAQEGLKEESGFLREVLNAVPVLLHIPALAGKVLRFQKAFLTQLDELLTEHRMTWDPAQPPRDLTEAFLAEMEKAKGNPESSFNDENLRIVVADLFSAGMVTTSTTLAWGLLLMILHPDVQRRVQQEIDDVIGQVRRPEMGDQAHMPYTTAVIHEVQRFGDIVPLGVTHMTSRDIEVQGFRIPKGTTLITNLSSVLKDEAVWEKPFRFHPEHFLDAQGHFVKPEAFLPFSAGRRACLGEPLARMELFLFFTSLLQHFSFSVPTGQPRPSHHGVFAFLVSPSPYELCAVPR

[17] = biological target: Cytochrome P450 3A4 (Homo sapiens, UniProt P08684); assay: Inhibition of CYP3A4 (unknown origin); assay type: ADME
Sequence of Cytochrome P450 3A4 (P08684 whole entry): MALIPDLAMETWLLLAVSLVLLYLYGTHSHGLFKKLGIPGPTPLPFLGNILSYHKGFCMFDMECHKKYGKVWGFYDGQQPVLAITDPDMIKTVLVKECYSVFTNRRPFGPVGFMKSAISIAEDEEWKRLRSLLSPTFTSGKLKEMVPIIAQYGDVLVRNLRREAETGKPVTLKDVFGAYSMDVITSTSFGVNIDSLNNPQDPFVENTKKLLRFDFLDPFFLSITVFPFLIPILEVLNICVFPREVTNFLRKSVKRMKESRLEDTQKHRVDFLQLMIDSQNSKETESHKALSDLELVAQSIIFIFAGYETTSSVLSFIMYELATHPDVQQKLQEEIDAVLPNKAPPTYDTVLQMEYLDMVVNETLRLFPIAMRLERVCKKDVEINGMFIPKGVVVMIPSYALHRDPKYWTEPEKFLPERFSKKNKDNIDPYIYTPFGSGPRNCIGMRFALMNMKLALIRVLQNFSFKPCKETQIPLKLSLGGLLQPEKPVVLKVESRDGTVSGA

[18] = Acute toxicity in Wistar rat assessed as mortality at 0.5 mg/kg, iv and measured upto 24 hrs; assay type: organism-based; details: in vivo
In short: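 Male Wistar rats; single dose at 1, 3 or 10 mg/kg i.p., or 0.5 mg/kg i.v. Animals were watched for mortality and morbidity over the experimental period, in the course of a plasma pharmacokinetic study.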

[19] = system: Mus musculus; assay: Anti-asthmatic activity against OVA/Aspergillus-sensitized protease-mediated C57BL/6J mouse model allergic asthma assessed as reduction in macrophages in BAL fluid at 10 mg/kg,ip followed by 0.5 hrs OVA challenge and measured after 48 hrs; assay type: functional, organism-based; details: time 48.5 hrs
[20] = Cmax in Wistar rat plasma at 1 mg/kg, ip and measured upto 24 hrs; assay type: ADME, organism-based; set-up: time < 24 hrs, dose 1 mg/kg, route ip
[21] = Lipophilicity, log D of compound at pH 7.4 incubated for 20 hrs by HPLC analysis; assay type: physicochemical; details: buffer
[22] = biological target: 5-hydroxytryptamine receptor 1B (Homo sapiens, UniProt P28222); assay: Displacement of [3H]-5-CT from human 5-HT1B receptor assessed as inhibition constant by radioligand displacement assay
Sequence of 5-hydroxytryptamine receptor 1B (P28222 whole entry): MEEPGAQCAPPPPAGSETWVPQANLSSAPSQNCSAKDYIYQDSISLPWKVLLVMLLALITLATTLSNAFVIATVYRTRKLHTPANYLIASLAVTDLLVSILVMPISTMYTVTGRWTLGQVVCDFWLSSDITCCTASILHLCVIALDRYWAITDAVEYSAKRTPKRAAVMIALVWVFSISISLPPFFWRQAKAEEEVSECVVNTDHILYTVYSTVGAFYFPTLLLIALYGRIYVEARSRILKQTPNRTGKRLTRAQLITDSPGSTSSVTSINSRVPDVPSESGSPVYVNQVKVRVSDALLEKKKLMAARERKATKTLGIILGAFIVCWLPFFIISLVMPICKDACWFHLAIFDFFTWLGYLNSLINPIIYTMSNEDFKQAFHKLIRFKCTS

[23] = Microsomal stability in human liver microsomes assessed as half life; assay type: ADME, Microsome
[24] = system: Mus musculus; assay: Anti-asthmatic activity against OVA/Aspergillus-sensitized protease-mediated C57BL/6J mouse model allergic asthma assessed as reduction in airway eosinophilia in BAL fluid at 10 mg/kg,ip followed by 0.5 hrs OVA challenge and measured after 48 hrs; assay type: functional, organism-based; details: time 48.5 hrs

## O=C(O)c1cc(-c2ccc([C@]3(O)[C@@H]4CNC[C@H]3C4)cc2)c2ccc(-c3ccc(C(F)(F)F)cc3)cc2c1
[1]
  t1/2: 2.36 h
[2]
  pIC50: < 4.52
[3]
  Stability: 93.3%
[4]
  Activity: Active
[5]
  Cmax: 1300 nM
[6]
  t1/2: 342 min
[7]
  t1/2: 4.15 h
[8]
  Activity: Active
[9]
  pKi: 8.46
[10]
  Activity: 33.7%
[11]
  t1/2: 3.01 h
[12]
  Activity: Active
[13]
  Activity: inactive
[14]
  pIC50: < 4.52
[15]
  PPB: 99.3%
[16]
  pIC50: < 4.52
[17]
  pIC50: < 4.52
[18]
  Activity: Non-Toxic
[19]
  Activity: inactive
[20]
  Cmax: 500 nM
[21]
  logD at 20 h: 1.2
[22]
  pKi: 5.22
[23]
  t1/2: > 400 min
[24]
  Activity: Active
